Data: ChEMBL document CHEMBL1155362, “Synthesis, characterization and derivatization of some novel types of mono- and bis-imidazolidineiminothiones and imidazolidineiminodithiones with antitumor, antiviral, antibacterial and antifungal activities--part I” (Eur J Med Chem, 2009)
≈ marks a conversion by molar mass, not a printed value. Calls of active or inactive are those of the source. The calls are words filed in the database; no cut-off is given here.

Columns and labels:
Coxsackievirus B4 [1] = experiment: Antiviral activity against Coxsackievirus B4 infected african green monkey Vero cells at 10^-2 dilution of 5 mg/ml by plaque formation assay; type: functional
How it was run: (§1)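 Compound dilutions prepared from a 5 mg/mL DMSO stock, using the maximum non-toxic dilution for Vero cells over 3 days; 0.1 mL virus (10³) mixed with 0.1 mL compound for 1 h at room temperature; mixture inoculated onto washed Vero monolayers in 12-well plates and adsorbed at 37 °C; 2× MEM/agarose overlay applied; read-out % reduction in plaque count versus untreated virus control.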

Escherichia coli = experiment: Antibacterial activity against Escherichia coli NCTC 10416 at 5 mg/ml by agar disk diffusion assay; type: functional; details: read-out: DIZ
Human alphaherpesvirus 1 [2] = experiment: Antiviral activity against HSV1 infected african green monkey Vero cells at 10^-2 dilution of 5 mg/ml by plaque formation assay; type: functional; how it was run: as §1
Salmonella typhi [3] = experiment: Antibacterial activity against Salmonella typhi NCIMB 9331 at 5 mg/ml by agar disk diffusion assay; type: functional, Salmonella enterica subsp. enterica serovar Typhi; details: Salmonella enterica, read-out: DIZ
Staphylococcus aureus [4] = experiment: Antibacterial activity against Staphylococcus aureus NCTC 7447 at 5 mg/ml by agar disk diffusion assay; type: functional; details: read-out: DIZ
Bacillus subtilis [5] = experiment: Antibacterial activity against Bacillus subtilis NCTC 1040 at 5 mg/ml by agar disk diffusion assay; type: functional; details: read-out: DIZ
Candida albicans [6] = experiment: Antifungal activity against Candida albicans IMRU 3669 at 5 mg/ml by agar disk diffusion assay; type: functional; details: for zone of inhibition at 5000 µg/mL: Candida albicans, IMRU 3669, read-out: DIZ
How it was run: (§2)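 Fungi maintained on Czapek's Dox agar; agar well diffusion with 1 cm wells and […] of each concentration (1, 2.5, 5 mg/mL) in DMF; inhibition zone diameter measured.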

Hepatovirus A [7] = experiment: Antiviral activity against HAV infected african green monkey Vero cells at 10^-2 dilution of 5 mg/ml by plaque formation assay; type: functional; how it was run: as §1
Coxsackievirus B4 [8] = experiment: Antiviral activity against Coxsackievirus B4 infected african green monkey Vero cells at 10^-3 dilution of 5 mg/ml by plaque formation assay; type: functional; how it was run: as §1
Human alphaherpesvirus 1 [9] = experiment: Antiviral activity against HSV1 infected african green monkey Vero cells at 10^-3 dilution of 5 mg/ml by plaque formation assay; type: functional; how it was run: as §1
Hepatovirus A [10] = experiment: Antiviral activity against HAV infected african green monkey Vero cells at 10^-3 dilution of 5 mg/ml by plaque formation assay; type: functional; how it was run: as §1
Aspergillus niger [11] = experiment: Antifungal activity against Aspergillus niger Ferm-BAM C-21 at 2.5 mg/ml by agar disk diffusion assay; type: functional; details: read-out: DIZ; how it was run: as §2
Bacillus subtilis [12] = experiment: Antibacterial activity against Bacillus subtilis NCIB 3610 at 5 mg/ml by agar disk diffusion assay; type: functional; details: for zone of inhibition at 5000 µg/mL: Bacillus subtilis, NCIB 3610, read-out: DIZ
Pseudomonas aeruginosa [13] = experiment: Antibacterial activity against Pseudomonas aeruginosa NCIB 9016 at 2.5 mg/ml by agar disk diffusion assay; type: functional; details: for zone of inhibition at 2500 µg/mL: Pseudomonas aeruginosa, NCIB 9016, read-out: DIZ
Candida albicans [14] = experiment: Antifungal activity against Candida albicans IMRU 3669 at 2.5 mg/ml by agar disk diffusion assay; type: functional; details: read-out: DIZ; how it was run: as §2
Coxsackievirus B4 [15] = experiment: Antiviral activity against Coxsackievirus B4 infected african green monkey Vero cells at 10^-4 dilution of 5 mg/ml by plaque formation assay; type: functional, organism-based; how it was run: as §1
Pseudomonas aeruginosa [16] = experiment: Antibacterial activity against Pseudomonas aeruginosa NCIB 9016 at 1 mg/ml by agar disk diffusion assay; type: functional; details: for zone of inhibition at 1000 µg/mL: Pseudomonas aeruginosa, NCIB 9016, read-out: DIZ
Aspergillus niger [17] = experiment: Antifungal activity against Aspergillus niger Ferm-BAM C-21 at 5 mg/ml by agar disk diffusion assay; type: functional; details: read-out: DIZ; how it was run: as §2
Hepatovirus A [18] = experiment: Antiviral activity against Hepatitis A virus infected african green monkey Vero cells at 10^-4 dilution of 5 mg/ml by plaque formation assay; type: functional; how it was run: as §1
Bacillus subtilis [19] = experiment: Antibacterial activity against Bacillus subtilis NCIB 3610 at 2.5 mg/ml by agar disk diffusion assay; type: functional; details: for zone of inhibition at 2500 µg/mL: Bacillus subtilis, NCIB 3610, read-out: DIZ
Pseudomonas aeruginosa [20] = experiment: Antibacterial activity against Pseudomonas aeruginosa NCIB 9016 at 5 mg/ml by agar disk diffusion assay; type: functional; details: for zone of inhibition at 5000 µg/mL: Pseudomonas aeruginosa, NCIB 9016, read-out: DIZ
Bacillus subtilis [21] = experiment: Antibacterial activity against Bacillus subtilis NCIB 3610 at 1 mg/ml by agar disk diffusion assay; type: functional; details: for zone of inhibition at 1000 µg/mL: Bacillus subtilis, NCIB 3610, read-out: DIZ
Human alphaherpesvirus 1 [22] = experiment: Antiviral activity against HSV1 infected african green monkey Vero cells at 10^-4 dilution of 5 mg/ml by plaque formation assay; type: functional; how it was run: as §1
Aspergillus niger [23] = experiment: Antifungal activity against Aspergillus niger IMI 31726 at 5 mg/ml by agar disk diffusion assay; type: functional; details: read-out: DIZ
Candida albicans [24] = experiment: Antifungal activity against Candida albicans IMRU 3669 at 1 mg/ml by agar disk diffusion assay; type: functional; details: read-out: DIZ; how it was run: as §2
Bacillus subtilis [25] = experiment: Antimicrobial activity against Bacillus subtilis NCTC 1040 by macrotube dilution assay; type: functional
Staphylococcus aureus [26] = experiment: Antimicrobial activity against Staphylococcus aureus NCTC 7447 by macrotube dilution assay; type: functional
Klebsiella pneumoniae = experiment: Antimicrobial activity against Klebsiella pneumoniae NCIMB 9111 by macrotube dilution assay; type: functional
Aspergillus niger [27] = experiment: Antifungal activity against Aspergillus niger Ferm-BAM C-21 by macrotube dilution assay; type: functional
How it was run: (§3)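 Macrotube twofold dilution per NCCLS/CLSI guidelines for fungi; 2 mg compound in 2.0 mL DMF, serially diluted across 14 tubes of Czapek's Dox medium, with a control tube; inoculum added to halve the concentration; 30 °C for 72 h; MIC is the lowest concentration without visible growth.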

Candida albicans [28] = experiment: Antifungal activity against Candida albicans IMRU 3669 by macrotube dilution assay; type: functional; how it was run: as §3
Aspergillus niger [29] = experiment: Antifungal activity against Aspergillus niger Ferm-BAM C-21 at 1 mg/ml by agar disk diffusion assay; type: functional; details: read-out: DIZ; how it was run: as §2
Salmonella typhi [30] = experiment: Antimicrobial activity against Salmonella typhi NCIMB 9331 by macrotube dilution assay; type: functional, Salmonella enterica subsp. enterica serovar Typhi; details: Salmonella enterica

| Structure (SMILES) | zone of inhibition at 5000 µg/mL (Escherichia coli) | zone of inhibition at 5000 µg/mL (Salmonella typhi [3]) | zone of inhibition at 5000 µg/mL (Staphylococcus aureus [4]) | zone of inhibition at 5000 µg/mL (Bacillus subtilis [5]) | zone of inhibition at 5000 µg/mL (Candida albicans [6]) | Activity (Coxsackievirus B4 [8]) | Activity (Human alphaherpesvirus 1 [9]) | Activity (Hepatovirus A [10]) | zone of inhibition at 2500 µg/mL (Aspergillus niger [11]) | zone of inhibition at 5000 µg/mL (Bacillus subtilis [12]) | zone of inhibition at 2500 µg/mL (Pseudomonas aeruginosa [13]) | zone of inhibition at 2500 µg/mL (Candida albicans [14]) | zone of inhibition at 1000 µg/mL (Pseudomonas aeruginosa [16]) | zone of inhibition at 5000 µg/mL (Aspergillus niger [17]) | zone of inhibition at 2500 µg/mL (Bacillus subtilis [19]) | zone of inhibition at 5000 µg/mL (Pseudomonas aeruginosa [20]) | zone of inhibition at 1000 µg/mL (Bacillus subtilis [21]) | zone of inhibition at 5000 µg/mL (Aspergillus niger [23]) | zone of inhibition at 1000 µg/mL (Candida albicans [24]) | MIC (Bacillus subtilis [25]) | also measured |
| --- | --- | --- | --- | --- | --- | --- | --- | --- | --- | --- | --- | --- | --- | --- | --- | --- | --- | --- | --- | --- | --- |
| CCOc1ccc(N2C(=O)N(c3ccc4c(c3)Cc3ccccc3-4)C(=O)C2=S)cc1 | 19 mm | 17.5 mm | 15.5 mm | 17 mm | 14.5 mm |  |  |  |  |  |  |  |  |  |  |  |  |  |  |  | Activity (Coxsackievirus B4 [1]): 60%; Activity (Human alphaherpesvirus 1 [2]): 50%; Activity (Hepatovirus A [7]): 50% |
| N=C1C(=S)N(c2ccc(I)cc2)C(=O)N1c1ccc2c(c1)Cc1ccccc1-2 | 15 mm | 17 mm | 13.5 mm | 13.5 mm | 13 mm | 50% | 70% | 50% |  |  |  |  |  |  |  |  |  |  |  |  |  |
| N=C1C(=S)N(c2ccc(Cl)c(Cl)c2)C(=O)N1c1ccc(Cl)cc1 | 19 mm | 17 mm | 16 mm | 16 mm | 17 mm |  |  |  | 15 mm | 14 mm | 16 mm | 13 mm | 15 mm | 17 mm | 13 mm | 18 mm | 13 mm | 21 mm |  |  | Activity (Coxsackievirus B4 [15]): inactive; Activity (Hepatovirus A [18]): inactive; diameter of the inhibition zone (DIZ) (Candida albicans [6]): 14 mm; Activity (Human alphaherpesvirus 1 [22]): inactive |
| CCOc1ccc(N2C(=O)N(c3ccc4c(c3)Cc3ccccc3-4)C(=N)C2=S)cc1 | 17 mm | 18 mm | 19 mm | 17 mm | 15 mm | inactive | 50% | inactive |  |  |  |  |  |  |  |  |  | 20 mm |  |  |  |
| N=C1C(=S)N(c2ccc(I)cc2)C(=S)N1c1ccc(I)cc1 |  |  |  |  | 21 mm |  |  |  | 15 mm | 24 mm | 17 mm | 20 mm | 15 mm | 17 mm | 21 mm | 20 mm | 19 mm |  | 19 mm | 3.9 µg/mL (≈ 7.1 µM) | MIC (Staphylococcus aureus [26]): 15.6 µg/mL (≈ 28.4 µM); MIC (Klebsiella pneumoniae): 7.8 µg/mL (≈ 14.2 µM); MIC (Aspergillus niger [27]): 0.49 µg/mL (≈ 0.892 µM); MIC (Candida albicans [28]): 1.95 µg/mL (≈ 3.55 µM); zone of inhibition at 1000 µg/mL (Aspergillus niger [29]): 12 mm; MIC (Salmonella typhi [30]): 1.95 µg/mL (≈ 3.55 µM) |
| N#CC(=S)Nc1ccc(Cl)c(Cl)c1 |  |  |  |  | 44 mm |  |  |  | 45 mm |  |  | 40 mm |  | 56 mm |  |  |  |  | 37 mm | 0.97 µg/mL (≈ 4.2 µM) | MIC (Staphylococcus aureus [26]): 3.9 µg/mL (≈ 16.9 µM); diameter of the inhibition zone (DIZ) (Bacillus subtilis [12]): 43 mm; diameter of the inhibition zone (DIZ) (Pseudomonas aeruginosa [13]): 37 mm; MIC (Klebsiella pneumoniae): 1.95 µg/mL (≈ 8.44 µM); diameter of the inhibition zone (DIZ) (Pseudomonas aeruginosa [16]): 35 mm; MIC (Aspergillus niger [27]): 15.6 µg/mL (≈ 67.5 µM); MIC (Candida albicans [28]): 0.97 µg/mL (≈ 4.2 µM); diameter of the inhibition zone (DIZ) (Bacillus subtilis [19]): 41 mm; diameter of the inhibition zone (DIZ) (Pseudomonas aeruginosa [20]): 38 mm; diameter of the inhibition zone (DIZ) (Bacillus subtilis [21]): 40 mm; zone of inhibition at 1000 µg/mL (Aspergillus niger [29]): 29 mm; MIC (Salmonella typhi [30]): 0.24 µg/mL (≈ 1.04 µM) |
